Source: ChEMBL document CHEMBL5257020, “Discovery of a 9-mer Cationic Peptide (LTX-315) as a Potential First in Class Oncolytic Peptide” (J Med Chem, 2016)
Where a SMILES comes first, the peptide text is derived from it. [ ]: non-standard residue; d: D form. ξ: configuration not given here. ξBip = NC(Cc1ccc(-c2ccccc2)cc1)C(=O)O; ξDip = NC(C(=O)O)C(c1ccccc1)c1ccccc1

Columns and labels:
A549 = experiment: Cytotoxicity against human A549 cells assessed as inhibition of cell proliferation incubated for 4 hrs by MTS assay; type: functional, cell-based; conditions: A549, 4 h
Procedure, shortened: (§1)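 Cells grown in RPMI-1640 with 2 mM L-glutamine and 10% FBS, plated, then held 24 h at 37 °C. Adherent lines washed once in FBS-free medium. Cells exposed 4 h at 37 °C, 5% CO2 in FBS-free medium to 10 concentrations (1/4 steps, 400 μM top). 1% Triton X-100 served as positive control. MTS/PMS added for 2 h, then OD 490 nm read. IC50 from semilog curves; three independent experiments, quadruplicate wells.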

[1] = Cytotoxicity against human Hs 445 cells assessed as inhibition of cell proliferation incubated for 4 hrs by MTS assay; type: functional, cell-based; conditions: Hs 445, 4 h; procedure, shortened: as §1
MDA-MB-231 = experiment: Cytotoxicity against human MDA-MB-231 cells assessed as inhibition of cell proliferation incubated for 4 hrs by MTS assay; type: functional, cell-based; conditions: MDA-MB-231, 4 h; procedure, shortened: as §1
SU-DHL-1 = experiment: Cytotoxicity against human SU-DHL-1 cells assessed as inhibition of cell proliferation incubated for 4 hrs by MTS assay; type: functional, cell-based; conditions: SU-DHL-1, 4 h; procedure, shortened: as §1
K562 [2] = experiment: Cytotoxicity in imatinib resistant human K562 cells assessed as inhibition of cell proliferation incubated for 4 hrs by MTS assay; type: functional, cell-based; conditions: K562, 4 h
Procedure, shortened: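 Oncodesign panel MTS/PMS assay. Cells in RPMI-1640 + 10% FBS. After 24 h pre-plating, adherent lines washed in FBS-free medium. Cells exposed 4 h at 37 °C in FBS-free medium to 10 concentrations, 1/4 dilutions from 400 μM top. Triton X-100 (1% final) positive control. MTS/PMS added, 2 h, OD 490 nm. IC50 from semilog curves. Three independent experiments, quadruplicate wells.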

A20 = experiment: Cytotoxicity against mouse A20 lymphoma cells assessed as inhibition of cell proliferation incubated for 4 hrs by MTT assay; type: functional, cell-based; conditions: A20, 4 h
Procedure, shortened: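 Murine A20 cells cultured in RPMI-1640 with 2 mM L-glutamine, 1.5 g/L sodium bicarbonate, 4.5 g/L glucose, 10 mM HEPES, 1.0 mM sodium pyruvate, 0.05 mM 2-mercaptoethanol and 10% FBS, without antibiotics, at 37 °C, 5% CO2. IC50 from three or more independent measurements, given as mean ± SD.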

MCF7 = experiment: Cytotoxicity against human MCF7 cells assessed as inhibition of cell proliferation incubated for 4 hrs by MTS assay; type: functional, cell-based; conditions: MCF7, 4 h; procedure, shortened: as §1
Toledo = experiment: Cytotoxicity against human Toledo cells assessed as inhibition of cell proliferation incubated for 4 hrs by MTS assay; type: functional, cell-based; procedure, shortened: as §1
PANC-1 = experiment: Cytotoxicity against human PANC-1 cells assessed as inhibition of cell proliferation incubated for 4 hrs by MTS assay; type: functional, cell-based; conditions: PANC-1, 4 h; procedure, shortened: as §1
RPMI-8226 = experiment: Cytotoxicity against human RPMI-8226 cells assessed as inhibition of cell proliferation incubated for 4 hrs by MTS assay; type: functional, cell-based; conditions: RPMI-8226, 4 h; procedure, shortened: as §1
CCRF-CEM = experiment: Cytotoxicity against human CCRF-CEM cells assessed as inhibition of cell proliferation incubated for 4 hrs by MTS assay; type: functional, cell-based; procedure, shortened: as §1
COLO 205 = experiment: Cytotoxicity against human COLO 205 cells assessed as inhibition of cell proliferation incubated for 4 hrs by MTS assay; type: functional, cell-based; conditions: COLO 205, 4 h; procedure, shortened: as §1
Ramos = experiment: Cytotoxicity against human Ramos cells assessed as inhibition of cell proliferation incubated for 4 hrs by MTS assay; type: functional, cell-based; procedure, shortened: as §1
SH-SY5Y = experiment: Cytotoxicity against human SH-SY5Y cells assessed as inhibition of cell proliferation incubated for 4 hrs by MTS assay; type: functional, cell-based; procedure, shortened: as §1
[3] = Cytotoxicity against human U-87 MG cells assessed as inhibition of cell proliferation incubated for 4 hrs by MTS assay; type: functional, cell-based, U-87MG ATCC; procedure, shortened: as §1
HCT-116 = experiment: Cytotoxicity against human HCT-116 cells assessed as inhibition of cell proliferation incubated for 4 hrs by MTS assay; type: functional, cell-based; conditions: HCT-116, 4 h; procedure, shortened: as §1
IGROV-1 = experiment: Cytotoxicity against human IGROV-1 cells assessed as inhibition of cell proliferation incubated for 4 hrs by MTS assay; type: functional, cell-based; conditions: IGROV-1, 4 h; procedure, shortened: as §1
[4] = Cytotoxicity against human MINO cells assessed as inhibition of cell proliferation incubated for 4 hrs by MTS assay; type: functional, cell-based; procedure, shortened: as §1
A498 = experiment: Cytotoxicity against human A498 cells assessed as inhibition of cell proliferation incubated for 4 hrs by MTS assay; type: functional, cell-based; conditions: A498, 4 h; procedure, shortened: as §1
NCI-H460 = experiment: Cytotoxicity against human NCI-H460 cells assessed as inhibition of cell proliferation incubated for 4 hrs by MTS assay; type: functional, cell-based; conditions: NCI-H460, 4 h; procedure, shortened: as §1
SK-MEL-2 = experiment: Cytotoxicity against human SK-MEL-2 cells assessed as inhibition of cell proliferation incubated for 4 hrs by MTS assay; type: functional, cell-based; conditions: SK-MEL-2, 4 h; procedure, shortened: as §1
MDA-MB-435S = experiment: Cytotoxicity against human MDA-MB-435S cells assessed as inhibition of cell proliferation incubated for 4 hrs by MTS assay; type: functional, cell-based; procedure, shortened: as §1
Raji = experiment: Cytotoxicity against human Raji cells assessed as inhibition of cell proliferation incubated for 4 hrs by MTS assay; type: functional, cell-based; procedure, shortened: as §1
KARPAS-299 = experiment: Cytotoxicity against human KARPAS-299 cells assessed as inhibition of cell proliferation incubated for 4 hrs by MTS assay; type: functional, cell-based; conditions: KARPAS-299, 4 h; procedure, shortened: as §1
[5] = Cytotoxicity against mouse AT84 cells assessed as inhibition of cell proliferation incubated for 4 hrs by MTT assay; type: functional, cell-based; conditions: AT84, 4 h
T47D = experiment: Cytotoxicity against human T47D cells assessed as inhibition of cell proliferation incubated for 4 hrs by MTS assay; type: functional, cell-based; procedure, shortened: as §1
K562 [6] = experiment: Cytotoxicity against human K562 cells assessed as inhibition of cell proliferation incubated for 4 hrs by MTS assay; type: functional, cell-based; conditions: K562, 4 h; procedure, shortened: as §1
SK-HEP1 = experiment: Cytotoxicity against human SK-HEP1 cells assessed as inhibition of cell proliferation incubated for 4 hrs by MTS assay; type: functional, cell-based; conditions: SK-HEP1, 4 h; procedure, shortened: as §1
Malme-3M = experiment: Cytotoxicity against human Malme-3M cells assessed as inhibition of cell proliferation incubated for 4 hrs by MTS assay; type: functional, cell-based; procedure, shortened: as §1
HT-29 = experiment: Cytotoxicity against human HT-29 cells assessed as inhibition of cell proliferation incubated for 4 hrs by MTS assay; type: functional, cell-based; conditions: HT-29, 4 h; procedure, shortened: as §1
786-0 = experiment: Cytotoxicity against human 786-0 cells assessed as inhibition of cell proliferation incubated for 4 hrs by MTS assay; type: functional, cell-based; conditions: 786-0, 4 h; procedure, shortened: as §1
HepG2 = experiment: Cytotoxicity against human HepG2 cells assessed as inhibition of cell proliferation incubated for 4 hrs by MTS assay; type: functional, cell-based; conditions: HepG2, 4 h; procedure, shortened: as §1
OVCAR-3 = experiment: Cytotoxicity against human OVCAR-3 cells assessed as inhibition of cell proliferation incubated for 4 hrs by MTS assay; type: functional, cell-based; conditions: OVCAR-3, 4 h; procedure, shortened: as §1
BXPC-3 = experiment: Cytotoxicity against human BXPC-3 cells assessed as inhibition of cell proliferation incubated for 4 hrs by MTS assay; type: functional, cell-based; conditions: BXPC-3, 4 h; procedure, shortened: as §1
[7] = Cytotoxicity against human IGROV(CDDP) cells assessed as inhibition of cell proliferation incubated for 4 hrs by MTS assay; type: functional, cell-based; procedure, shortened: as §1

Structure (SMILES)	IC50 (A549) [µM]	IC50 [1] [µM]	IC50 (MDA-MB-231) [µM]	IC50 (SU-DHL-1) [µM]	IC50 (K562 [2]) [µM]	IC50 (A20) [µM]	IC50 (MCF7) [µM]	IC50 (Toledo) [µM]	IC50 (PANC-1) [µM]	IC50 (RPMI-8226) [µM]	IC50 (CCRF-CEM) [µM]	IC50 (COLO 205) [µM]	IC50 (Ramos) [µM]	IC50 (SH-SY5Y) [µM]	IC50 [3] [µM]	IC50 (HCT-116) [µM]	IC50 (IGROV-1) [µM]	IC50 [4] [µM]	IC50 (A498) [µM]	IC50 (NCI-H460) [µM]	other results
NCCCC[C@H](NC(=O)[C@H](Cc1c[nH]c2ccccc12)NC(=O)[C@H](Cc1c[nH]c2ccccc12)NC(=O)[C@H](CCCCN)NC(=O)[C@H](CCCCN)NC(=O)[C@H](Cc1c[nH]c2ccccc12)NC(=O)C(Cc1ccc(-c2ccccc2)cc1)NC(=O)[C@H](CCCCN)NC(=O)[C@@H](N)CCCCN)C(N)=O (stereo not given in full) (H-KK[ξBip]WKKWWK-NH2)	10.3	4.2	10.8	4.6	7.9	13	6.8	5.2	10.8	4	7.6	4.9	3.2	7.8	18.5	7.6	13.4	8.4	7.9	11.2	IC50 (SK-MEL-2): 13.4 µM; IC50 (MDA-MB-435S): 11.4 µM; IC50 (Raji): 16.1 µM; IC50 (KARPAS-299): 10 µM; IC50 [5]: 17.7 µM; IC50 (T47D): 4.2 µM; IC50 (K562 [6]): 7.2 µM; IC50 (SK-HEP1): 12.6 µM; IC50 (Malme-3M): 8.9 µM; IC50 (HT-29): 10.5 µM; IC50 (786-0): 16.8 µM; IC50 (HepG2): 14.8 µM; IC50 (OVCAR-3): 14.3 µM; IC50 (BXPC-3): 8.9 µM; IC50 [7]: 6.6 µM
N=C(N)NCCC[C@H](NC(=O)[C@H](Cc1c[nH]c2ccccc12)NC(=O)[C@H](Cc1c[nH]c2ccccc12)NC(=O)[C@H](CCCNC(=N)N)NC(=O)[C@H](CCCNC(=N)N)NC(=O)C(NC(=O)[C@H](Cc1c[nH]c2ccccc12)NC(=O)[C@H](CCCNC(=N)N)NC(=O)[C@@H](N)CCCNC(=N)N)C(c1ccccc1)c1ccccc1)C(N)=O (stereo not given in full) (H-RRW[ξDip]RRWWR-NH2)	7.3	2.2	7.6	5	7.7	6.7	5.5	3	12.5	4.1	5.6	6.7	2.8	5.4	13.1	4.8	11.1	5.2	5.7	9.3	IC50 (SK-MEL-2): 10.6 µM; IC50 (MDA-MB-435S): 8 µM; IC50 (Raji): 11.3 µM; IC50 (KARPAS-299): 8.2 µM; IC50 [5]: 11.3 µM; IC50 (T47D): 3.5 µM; IC50 (K562 [6]): 7 µM; IC50 (SK-HEP1): 6.3 µM; IC50 (Malme-3M): 10.4 µM; IC50 (HT-29): 11.5 µM; IC50 (786-0): 7.5 µM; IC50 (HepG2): 16.6 µM; IC50 (OVCAR-3): 8.4 µM; IC50 (BXPC-3): 6.2 µM; IC50 [7]: 5.5 µM
NCCCC[C@H](NC(=O)[C@H](Cc1c[nH]c2ccccc12)NC(=O)[C@H](CCCCN)NC(=O)[C@H](CCCCN)NC(=O)C(NC(=O)[C@H](Cc1c[nH]c2ccccc12)NC(=O)[C@H](CCCCN)NC(=O)[C@H](CCCCN)NC(=O)[C@@H](N)Cc1c[nH]c2ccccc12)C(c1ccccc1)c1ccccc1)C(N)=O (stereo not given in full) (H-WKKW[ξDip]KKWK-NH2)	10.4	6.5	13	7.3	9	16	8.9	7.7	17.1	6	7.8	8.7	5.4	12.7	17.3	10.3	19.6	9.5	13.9	9	IC50 (SK-MEL-2): 18.4 µM; IC50 (MDA-MB-435S): 14.1 µM; IC50 (Raji): 12.5 µM; IC50 (KARPAS-299): 11.6 µM; IC50 [5]: 21 µM; IC50 (T47D): 4.8 µM; IC50 (K562 [6]): 8.2 µM; IC50 (SK-HEP1): 15.6 µM; IC50 (Malme-3M): 12.4 µM; IC50 (HT-29): 11 µM; IC50 (786-0): 19.2 µM; IC50 (HepG2): 20.1 µM; IC50 (OVCAR-3): 13.9 µM; IC50 (BXPC-3): 17.9 µM; IC50 [7]: 6.4 µM
